Measurements: ChEMBL document CHEMBL4152363, “Andrographolide derivative as STAT3 inhibitor that protects acute liver damage in mice” (Bioorg Med Chem, 2018)
Activity calls are given as the source filed them. The rule behind the calls is not given here.

Experiments:
[1] = target: T1, Signal transducer and activator of transcription 3 (Homo sapiens, UniProt P40763); test: Inhibition of IFNgamma-stimulated STAT3 activation in human AD293 cells incubated with IFNgamma for 16 hrs followed by compound addition measured after 24 hrs by luciferase reporter gene assay; assay type: cell-based
Method in brief: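 AD-293 or HeLa cells in DMEM/10% FBS stimulated with 20 pg/mL IFN-γ; compound treatment 24 h; luciferase activity measured in cell extracts; EC50 derived.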

[2] = target: T1, Signal transducer and activator of transcription 3; test: Inhibition of IL-6 stimulated STAT3 activation in human AD293 cells incubated with IL-6 for 16 hrs followed by compound addition measured after 6 hrs by luciferase reporter gene assay; assay type: cell-based
Method in brief: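 AD-293 cells stimulated with 2.5 μg/mL IL-6; compound treatment 6 h; luciferase activity read from cell extracts; EC50 derived.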

[3] = system: AD293; test: Cytotoxicity against human AD293 cells; assay type: cell-based; details: ad293
Method in brief: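 AD-293 or HeLa cells grown in high-glucose DMEM with 10% FBS and 1% penicillin-streptomycin; compound exposure 24 h; cytotoxicity reported as CC10.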

[4] = target: T2, Signal transducer and activator of transcription 1-alpha/beta (Homo sapiens) (UniProt P42224); test: Inhibition of IFNgamma-stimulated STAT1 phosphorylation at Tyr701 residues in human AD293 cell lysates incubated with IFNgamma followed by compound addition at 10 uM by Western blot analysis
T2 sequence (whole entry): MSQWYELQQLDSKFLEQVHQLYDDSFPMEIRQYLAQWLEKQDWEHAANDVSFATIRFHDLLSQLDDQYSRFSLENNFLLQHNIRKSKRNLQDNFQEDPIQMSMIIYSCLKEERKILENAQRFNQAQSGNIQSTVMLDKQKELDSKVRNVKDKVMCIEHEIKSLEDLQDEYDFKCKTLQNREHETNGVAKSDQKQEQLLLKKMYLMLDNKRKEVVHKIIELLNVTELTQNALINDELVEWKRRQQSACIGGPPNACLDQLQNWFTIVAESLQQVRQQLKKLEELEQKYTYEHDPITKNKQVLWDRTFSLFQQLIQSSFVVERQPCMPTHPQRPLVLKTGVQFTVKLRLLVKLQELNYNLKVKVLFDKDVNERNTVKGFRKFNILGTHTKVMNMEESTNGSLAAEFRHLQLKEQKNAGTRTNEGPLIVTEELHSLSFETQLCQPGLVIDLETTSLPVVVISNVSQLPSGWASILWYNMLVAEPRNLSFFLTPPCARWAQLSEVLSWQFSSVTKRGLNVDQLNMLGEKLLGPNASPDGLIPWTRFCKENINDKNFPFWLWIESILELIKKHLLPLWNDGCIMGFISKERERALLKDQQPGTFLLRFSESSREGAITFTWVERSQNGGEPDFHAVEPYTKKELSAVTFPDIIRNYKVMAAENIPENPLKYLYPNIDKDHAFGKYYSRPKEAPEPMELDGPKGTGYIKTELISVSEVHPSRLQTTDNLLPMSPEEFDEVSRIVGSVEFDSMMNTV
Method in brief: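 AD-293 cells treated with 1 μg/mL IFN-γ alone or with compounds at 10 μM; phospho- and total STAT1 and STAT3 assessed by western blot; representative of at least three independent experiments.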

[5] = target: T1, Signal transducer and activator of transcription 3; test: Inhibition of DNA binding activity of STAT3 in human AD293 cells up to 40 uM; assay type: cell-based
Method in brief: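 STAT3 DNA binding measured with TransAM STAT family ELISA kit per manufacturer; competition control with threefold free oligo; mean ± SD of three separate experiments.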

[6] = system: Mus musculus; test: Hepatoprotective activity against CCL4-induced acute liver damage in Balb/c mouse assessed as decrease in number of necrotic cells at 30 mg/kg, po qd for 7 days measured after 16 hrs post CCL4 challenge by hematoxylin-eosin staining based light microscopy; assay type: functional, organism-based
Method in brief: (§1)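 Male BalB/C mice given oral 30 mg/kg daily for 7 days, then sc CCl4 (40% in olive oil, 10 ml/kg); sacrificed 16 h later; livers fixed in 10% formaldehyde, paraffin sections stained with H&E or Masson's trichrome, light microscopy, ≥3 sections per liver; n=5, two experiments.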

[7] = system: Mus musculus; test: Hepatoprotective activity against CCL4-induced acute liver damage in Balb/c mouse assessed as increase in number of PCNA positive cells at 30 mg/kg, po qd for 7 days measured after 16 hrs post CCL4 challenge by hematoxylin staining based immunohistochemistry method; assay type: functional, organism-based
Method in brief: (§2)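 Liver sections from mice dosed orally 30 mg/kg daily 7 days then sc CCl4, killed 16 h after; H2O2 block, goat serum/BSA/gelatin blocking 1 h RT, primary antibody (α-SMA, Ki67, PCNA or STAT3) 4 °C overnight, HRP secondary, DAB, hematoxylin counterstain; >30 fields at 400× quantified; n=5.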

[8] = system: Mus musculus; test: Antifibrotic activity in CCL4-induced acute liver damage Balb/c mouse model assessed as decrease in collagen deposition in liver at 30 mg/kg, po qd for 7 days measured after 16 hrs post CCL4 challenge by masson trichome staining based assay; assay type: functional, organism-based; method in brief: as §1
[9] = system: Mus musculus; test: Antifibrotic activity in CCL4-induced acute liver damage Balb/c mouse model assessed as decrease in alpha-SMA expression in areas surrounding blood vessels at 30 mg/kg, po qd for 7 days measured after 16 hrs post CCL4 challenge by masson trichome staining based assay; assay type: functional, organism-based; details: in the assay text read “immunohistochemistry” for “masson trichome staining based assay”; method in brief: as §2
[10] = system: Mus musculus; test: Reduction in MMP10 mRNA expression level in CCL4-induced acute liver damage in Balb/c mouse at 30 mg/kg, po qd for 7 days measured after 16 hrs post CCL4 challenge by qRT-PCR method; assay type: functional, organism-based
Method in brief: (§3)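 Mice given 30 mg/kg orally once daily 7 days before sc CCl4 (40% in olive oil, 10 ml/kg); livers harvested 16 h later, PBS-washed, stored at −70 °C for RNA extraction and transcript quantification; n=5, two independent experiments.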

[11] = system: Mus musculus; test: Reduction in Col1a1 mRNA expression level in CCL4-induced acute liver damage in Balb/c mouse at 30 mg/kg, po qd for 7 days measured after 16 hrs post CCL4 challenge by qRT-PCR method; assay type: functional, organism-based; method in brief: as §3
[12] = system: Mus musculus; test: Reduction in serum AST level in CCL4-induced acute liver damage in Balb/c mouse at 30 mg/kg, po qd for 7 days measured after 16 hrs post CCL4 challenge […]; assay type: functional, organism-based
[13] = system: Mus musculus; test: In vivo inhibition of STAT3 expression level in CCL4-induced acute liver damage in Balb/c mouse assessed as decrease in nuclear STAT3 phosphorylation at 30 mg/kg, po qd for 7 days measured after 16 hrs post CCL4 challenge by hematoxylin staining based immunohistochemistry method; assay type: functional, organism-based; method in brief: as §2
[14] = system: Mus musculus; test: Antiinflammatory activity in CCL4-induced acute liver damage Balb/c mouse model assessed as decrease in serum IL-6 levels at 30 mg/kg, po qd for 7 days measured after 16 hrs post CCL4 challenge; assay type: functional, organism-based
Method in brief: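 BalB/C males dosed orally 30 mg/kg daily for 7 days, then sc CCl4 (40% in olive oil, 10 ml/kg); serum collected 16 h post-CCl4 after CO2 anaesthesia, stored at −70 °C until IL-6, MCP-1 or TGF-β analysis; n=5.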

[15] = system: Mus musculus; test: Reduction in SMAD2 mRNA expression level in liver of CCL4-induced acute liver damage in Balb/c mouse at 30 mg/kg, po qd for 7 days measured after 16 hrs post CCL4 challenge by qRT-PCR method; assay type: functional, organism-based; method in brief: as §3

T1 sequence (P40763 whole entry): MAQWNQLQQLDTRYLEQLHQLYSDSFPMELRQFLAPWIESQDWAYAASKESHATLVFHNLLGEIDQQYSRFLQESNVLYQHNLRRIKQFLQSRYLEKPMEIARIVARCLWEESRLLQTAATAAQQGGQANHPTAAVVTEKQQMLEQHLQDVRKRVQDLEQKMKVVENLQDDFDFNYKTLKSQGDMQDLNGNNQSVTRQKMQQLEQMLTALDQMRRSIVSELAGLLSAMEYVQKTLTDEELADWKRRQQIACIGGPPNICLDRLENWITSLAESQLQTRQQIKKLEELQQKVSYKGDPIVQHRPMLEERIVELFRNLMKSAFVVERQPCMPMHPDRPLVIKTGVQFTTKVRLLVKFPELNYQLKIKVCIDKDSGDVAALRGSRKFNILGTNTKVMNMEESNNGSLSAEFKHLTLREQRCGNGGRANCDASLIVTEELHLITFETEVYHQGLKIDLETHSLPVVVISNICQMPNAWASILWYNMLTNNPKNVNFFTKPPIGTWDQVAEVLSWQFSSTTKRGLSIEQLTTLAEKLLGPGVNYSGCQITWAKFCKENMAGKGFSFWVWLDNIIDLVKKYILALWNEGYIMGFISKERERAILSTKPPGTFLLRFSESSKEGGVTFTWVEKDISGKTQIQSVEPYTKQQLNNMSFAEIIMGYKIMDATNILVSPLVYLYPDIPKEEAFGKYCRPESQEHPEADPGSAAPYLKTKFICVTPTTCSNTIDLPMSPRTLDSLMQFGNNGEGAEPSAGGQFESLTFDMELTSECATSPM

EC50 [1]: 5.99 µM
EC50 [2]: 3.95 µM
inhibition [4]: inactive
inhibition [5]: inactive
SMILES: CC(C)(C)[Si](C)(C)O[C@@H]1COC(=O)/C1=C/C[C@@H]1[C@]2(CC[C@H]3[C@@]1(C)CCC(=O)[C@@]3(C)CO)CO2
CC10 [3]: > 10 µM
Activity [6]: Active
Activity [7]: Active
Activity [8]: Active
Activity [9]: Active
Activity [10]: Active
Activity [11]: inactive
Activity [12]: inactive
inhibition [13]: Active
Activity [14]: Active
Activity [15]: inactive
